Source: ChEMBL document CHEMBL1121955, “Cardenolide analogues. 14. Synthesis and biological activity of glucosides of C17 beta-modified derivatives of digitoxigenin” (J Med Chem, 1982)
The source made the active and inactive calls.

Key:
Cavia porcellus [1] = species on record: Cavia porcellus; test: The dose producing 75% increase in contractility in guinea pig atria; assay type: functional
How it was run: (§1)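 Isolated guinea pig left atria were equilibrated 1 h, set to 1 g resting tension, and paced with 10-ms rectangular pulses at 90/min, 20% above threshold (minimum 5 V). Cumulative doses in propylene glycol/water (7:3) were added at 30-min intervals or 5 min after maximum effect. Isometric force change was referenced to control atria. At least nine replicate curves were fitted, and ΔF75 was read from the pooled fitted curve.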

Cavia porcellus [2] = species on record: Cavia porcellus; test: Relative potency of compound to Digitalis receptor was determined to that of digitoxigenin; Inactive
Cavia porcellus [3] = species on record: Cavia porcellus; test: The dose producing 75% increase in contractility in guinea pig atria; Inactive; assay type: functional; how it was run: as §1
Cavia porcellus [4] = species on record: Cavia porcellus; test: The dose producing 75% increase in contractility in guinea pig atria
Cavia porcellus [5] = species on record: Cavia porcellus; test: Binding affinity against digitalis receptor was determined relative to digitoxigenin

| SMILES | Delta F75 (Cavia porcellus [1]) [M l-1] | other results |
| --- | --- | --- |
| C[C@H]1O[C@@H](O[C@H]2[C@@H](O)C[C@H](O[C@H]3[C@@H](O)C[C@H](O[C@H]4CC[C@@]5(C)[C@H](CC[C@@H]6[C@@H]5CC[C@]5(C)[C@@H](C7=CC(=O)OC7)CC[C@]65O)C4)O[C@@H]3C)O[C@@H]2C)C[C@H](O)[C@@H]1O [DIGITOXIN] | 1.6e-07 | – |
| CCCOC(=O)/C=C/[C@H]1CC[C@@]2(O)[C@@H]3CC[C@H]4C[C@@H](O[C@@H]5O[C@H](CO)[C@@H](O)[C@H](O)[C@H]5O)CC[C@]4(C)[C@H]3CC[C@]12C | 1.1e-05 | – |
| C[C@]12CC[C@H](O)CC1CC[C@@H]1[C@@H]2CC[C@]2(C)[C@@H](/C=C/C(=O)O)CC[C@]12O (some centres not stated) | – | Relative potency (Cavia porcellus [2]): inactive; Delta F75 (Cavia porcellus [3]): inactive |
| CC(C)COC(=O)/C=C/[C@H]1CC[C@@]2(O)[C@@H]3CC[C@H]4C[C@@H](O[C@@H]5O[C@H](CO)[C@@H](O)[C@H](O)[C@H]5O)CC[C@]4(C)[C@H]3CC[C@]12C | 6.3e-05 | – |
| C[C@@H]1O[C@@H](O[C@H]2C[C@@H](O)[C@]3(CO)[C@H]4[C@H](O)C[C@]5(C)[C@@H](C6=CC(=O)OC6)CC[C@]5(O)[C@@H]4CC[C@]3(O)C2)[C@H](O)[C@H](O)[C@H]1O [OUABAIN] | – | Delta F75 (Cavia porcellus [4]): 2.9e-07 M l-1 |
| CCCCOC(=O)/C=C/[C@H]1CC[C@@]2(O)[C@@H]3CC[C@H]4C[C@@H](O[C@@H]5O[C@H](CO)[C@@H](O)[C@H](O)[C@H]5O)CC[C@]4(C)[C@H]3CC[C@]12C | 6.9e-05 | – |
| COC(=O)/C=C/[C@H]1CC[C@@]2(O)[C@@H]3CC[C@H]4C[C@@H](O[C@@H]5O[C@H](CO)[C@@H](O)[C@H](O)[C@H]5O)CC[C@]4(C)[C@H]3CC[C@]12C | 1.5e-06 | – |
| C[C@]12CC[C@H](O)CC1CC[C@@H]1[C@@H]2CC[C@]2(C)[C@@H](/C=C/C#N)CC[C@]12O (some centres not stated) | 1.6e-06 | Relative potency (Cavia porcellus [5]): 0.69 |
| CC(=O)/C=C/[C@H]1CC[C@@]2(O)[C@@H]3CC[C@H]4C[C@@H](O[C@@H]5O[C@H](CO)[C@@H](O)[C@H](O)[C@H]5O)CC[C@]4(C)[C@H]3CC[C@]12C | 3.1e-06 | – |
| CC(C)OC(=O)/C=C/[C@H]1CC[C@@]2(O)[C@@H]3CC[C@H]4C[C@@H](O[C@@H]5O[C@H](CO)[C@@H](O)[C@H](O)[C@H]5O)CC[C@]4(C)[C@H]3CC[C@]12C | 1.5e-05 | – |
| COC(=O)/C=C/[C@H]1CC[C@]2(O)[C@@H]3CCC4C[C@@H](O)CC[C@]4(C)[C@H]3CC[C@]12C (some centres not stated) | 3.8e-06 | Relative potency (Cavia porcellus [5]): 0.29 |
| CC(=O)/C=C/[C@H]1CC[C@]2(O)[C@@H]3CCC4C[C@@H](O)CC[C@]4(C)[C@H]3CC[C@]12C (some centres not stated) | 5.6e-06 | – |
| CCOC(=O)/C=C/[C@H]1CC[C@@]2(O)[C@@H]3CC[C@H]4C[C@@H](O[C@@H]5O[C@H](CO)[C@@H](O)[C@H](O)[C@H]5O)CC[C@]4(C)[C@H]3CC[C@]12C | 6.2e-06 | – |
| C[C@]12CC[C@H](O)C[C@H]1CC[C@@H]1[C@@H]2CC[C@]2(C)[C@@H](C3=CC(=O)OC3)CC[C@]12O [DIGITOXIGENIN] | – | Relative potency (Cavia porcellus [5]): 1; Delta F75 (Cavia porcellus [4]): 1.1e-06 M l-1 |
| C[C@]12CC[C@H](O[C@@H]3O[C@H](CO)[C@@H](O)[C@H](O)[C@H]3O)C[C@@H]1CC[C@@H]1[C@@H]2CC[C@]2(C)[C@@H](/C=C/C#N)CC[C@@]12O | 6.9e-07 | – |
| C[C@]12CC[C@H](O)C[C@H]1CC[C@@H]1[C@@H]2CC[C@]2(C)[C@@H](/C=C/C(N)=O)CC[C@]12O | <20 | Relative potency (Cavia porcellus [5]): < 0.01 |
| C[C@H]1O[C@@H](O[C@H]2[C@@H](O)C[C@H](O[C@H]3[C@@H](O)C[C@H](O[C@H]4CC[C@@]5(C)[C@H](CC[C@@H]6[C@@H]5C[C@@H](O)[C@]5(C)[C@@H](C7=CC(=O)OC7)CC[C@]65O)C4)O[C@@H]3C)O[C@@H]2C)C[C@H](O)[C@@H]1O [DIGOXIN] | 6.6e-07 | – |
